The results in this text go back to ChEMBL document CHEMBL1131111, “Synthesis and anti-HIV-1 activity of novel 2,3-dihydro-7H-thiazolo[3,2-a]pyrimidin-7-ones” (1998).

Common to all, as to assay type: functional
The test system of experiment [1] is MT4. As to the kind of experiment: Cytotoxic dose required to reduce the proliferation of normal uninfected MT-4 cells by 50%. Particulars: Homo sapiens, read-out: CD50 (the source's name). The procedure, abridged:
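Cytotoxicity scored as concentration-dependent inhibition of proliferation of uninfected MT-4 cells by MTT assay. Cells grown in RPMI 1640 + 10% heat-inactivated FCS. CD50 is the mean of three independent determinations.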

For experiment [2], the system named is Human immunodeficiency virus 1. As to the kind of experiment: Effective dose required for 50% inhibition of HIV-1 antigen production in MT-4 cultures.
For experiment [3], the system named is MT4. As to the kind of experiment: Selectivity index is the ratio between CD50 and IC50 values of the compound. The procedure, abridged:
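Selectivity index calculated as CD50 (MTT, uninfected MT-4 cells) divided by ED50 (HIV-1 antigen ELISA, infected MT-4 cultures). Each value is the mean of three independent determinations.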

Consider `CCc1c(Cc2ccccc2)n2c(nc1=O)SCC2OC` (configuration not stated), for which the CC50 in the experiment on MT4 [1] was more than 100 µM. The same compound returned an ED50 in experiment [2] of 36 µM. Also, the SI in the experiment on MT4 [3] was more than 3.
In experiment [2], `CCOCn1c(Cc2ccccc2)c(C(C)C)c(=O)[nH]c1=O` [EMIVIRINE] gave an ED50 of 0.005 µM. The SI with MT4 [3] came to 28000.
For the compound `CCOC(CSc1nc(O)c(CC)c(Cc2cc(C)cc(C)c2)n1)OCC`, the CC50 in the experiment with MT4 [1] was more than 100 µM. Also, the ED50 in experiment [2] was determined as 21 µM. Besides, the SI in the experiment with MT4 [3] is reported as more than 5.
For `COC(CSc1nc(O)c(C(C)C)c(Cc2ccccc2)n1)OC` the same measures were 32 µM, 4 µM and 8.
The corresponding values for `CCOC1CSc2nc(=O)c(CC)c(Cc3ccccc3)n21` (configuration not stated) are more than 100 µM, 46 µM and more than 2.
Regarding `C=CCSc1nc(O)c(CC)c(Cc2ccccc2)n1`, in the experiment on MT4 [1], the CC50 was more than 100 µM. This compound had an ED50 in experiment [2] of 1.5 µM. In addition, the SI in the experiment on MT4 [3] was more than 67.
For `Cc1cn([C@H]2C[C@H](N=[N+]=[N-])[C@@H](CO)O2)c(=O)[nH]c1=O` [ZIDOVUDINE] the same measures were 52 µM, 0.04 µM and 1300.
Regarding `CCc1c(Cc2cc(C)cc(C)c2)n2c(nc1=O)SCC2CBr` (configuration not stated), in the experiment on MT4 [1], the CC50 was 46 µM. In addition, in experiment [2], the ED50 was 2.8 µM. Also, the SI in the experiment with MT4 [3] worked out at 16.
The corresponding values for `CCOC1CSc2nc(=O)c(C(C)C)c(Cc3ccccc3)n21` (configuration not stated) are more than 100 µM, 100 µM and more than 1.
The corresponding values for `CCc1c(Cc2cc(C)cc(C)c2)n2c(nc1=O)SCC2OC` (configuration not stated) are more than 100 µM, 3 µM and more than 33.
For `CCOC1CSc2nc(=O)c(CC)c(Cc3cc(C)cc(C)c3)n21` (configuration not stated) the same measures were more than 100 µM, 0.7 µM and more than 140.
For `C=CCSc1nc(O)c(C(C)C)c(Cc2ccccc2)n1`, the CC50 with MT4 [1] was more than 100 µM. In experiment [2], this compound showed an ED50 of 1.5 µM. Moreover, the SI with MT4 [3] is more than 67.
For `CCc1c(Cc2cc(C)cc(C)c2)n2c(nc1=O)SCC2OCCO` (configuration not stated) the same measures were more than 100 µM, 19 µM and more than 5.
For `C=CCSc1nc(O)c(CC)c(Cc2cc(C)cc(C)c2)n1` the same measures were 68 µM, 2 µM and 34.
For `CCc1c(O)nc(SCC2OCCO2)nc1Cc1cc(C)cc(C)c1` the same measures were 37 µM, 3 µM and 12.
Turning to `CCc1c(O)nc(SCC(OC)OC)nc1Cc1cccc2ccccc12`, in the experiment with MT4 [1], the CC50 was more than 100 µM. This compound yielded an ED50 in experiment [2] of 32 µM. Also, in the experiment on MT4 [3], the SI is given as more than 3.
